Activity calls are given as the source filed them. The rule behind the calls is not given here. Residues, ends and D or L forms follow the SMILES beside them.
Assays:
[1] = Tmax in Wistar rat at 10 mg/kg, po by LC-MS/MS analysis; assay type: ADME, organism-based; settings: in vivo
Method in brief: (§1)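 Male Wistar rats with jugular vein catheter, fasted overnight; dosed p.o. by gavage in olive oil or i.v. via catheter in 50% DMSO. Blood drawn from conscious unrestrained rats 5 min before dosing, then 5, 15, 30 min and 1–8 h after. Volume replaced with heparinized saline. Rats fed after 4 h sample. n = 3 per route.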

[2] = target: T1, C3a anaphylatoxin chemotactic receptor (Homo sapiens, UniProt Q16581); test: Agonist activity at C3a receptor in human MDM cells assessed as induction of intracellular calcium release measured at 1 sec interval for => 200 secs by Fluo-3 AM dye-based FLIPR assay; assay type: cell-based
T1 sequence (Q16581 whole entry): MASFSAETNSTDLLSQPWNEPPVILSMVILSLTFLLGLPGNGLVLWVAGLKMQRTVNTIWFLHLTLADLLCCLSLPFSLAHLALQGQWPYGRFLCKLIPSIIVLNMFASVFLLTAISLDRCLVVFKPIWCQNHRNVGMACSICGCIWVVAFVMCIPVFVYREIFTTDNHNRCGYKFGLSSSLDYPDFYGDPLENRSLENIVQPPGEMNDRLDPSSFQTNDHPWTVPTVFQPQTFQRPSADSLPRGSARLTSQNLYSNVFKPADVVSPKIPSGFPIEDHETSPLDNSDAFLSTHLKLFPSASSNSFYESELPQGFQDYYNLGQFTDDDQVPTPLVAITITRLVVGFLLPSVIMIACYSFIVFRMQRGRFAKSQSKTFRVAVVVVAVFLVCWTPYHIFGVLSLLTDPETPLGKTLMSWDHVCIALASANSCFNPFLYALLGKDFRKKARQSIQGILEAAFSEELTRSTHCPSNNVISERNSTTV
Method in brief: (§2)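 HMDMs were differentiated from CD14⁺ monocytes with M-CSF (100 ng/mL) for 7 days and seeded overnight at 5 × 10⁴ cells/well. Cells were loaded with 4 μM Fluo-3 AM for 1 h at 37 °C, then placed in HBSS with 2.5 mM probenecid and 20 mM HEPES, pH 7.4. Agonist was added on FLIPR and read at ex 495/em 520 nm. EC50 is relative to the maximum from 1 μM C3a; n ≥ 3.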

[3] = target: T2, C3a anaphylatoxin chemotactic receptor (Homo sapiens) (UniProt Q16581); test: Potency index, ratio of SB290157 IC50 to test compound IC50 for antagonist activity at C3a receptor in human MDM cells; assay type: cell-based
T2 sequence (whole entry): T1 sequence (Q16581 whole entry)

[4] = target: T3, C5a anaphylatoxin chemotactic receptor 1 (Homo sapiens) (UniProt P21730); test: Antagonist activity at C5a receptor in human MDM cells assessed as inhibition of C5a-induced intracellular calcium release preincubated for 30 mins followed by C5a addition and measured at 1 sec interval for => 200 secs by Fluo-3 AM dye-based FLIPR assay; assay type: functional, cell-based
T3 sequence (whole entry): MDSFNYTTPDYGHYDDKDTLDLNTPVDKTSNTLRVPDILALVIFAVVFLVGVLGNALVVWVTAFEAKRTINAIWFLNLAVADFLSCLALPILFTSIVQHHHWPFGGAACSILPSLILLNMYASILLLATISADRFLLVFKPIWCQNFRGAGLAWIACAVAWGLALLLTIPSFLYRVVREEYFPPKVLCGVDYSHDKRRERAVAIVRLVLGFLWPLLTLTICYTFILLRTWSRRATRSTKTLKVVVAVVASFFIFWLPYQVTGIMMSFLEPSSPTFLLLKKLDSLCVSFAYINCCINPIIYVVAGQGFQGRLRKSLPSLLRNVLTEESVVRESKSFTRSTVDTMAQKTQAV
Method in brief: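 HMDMs from CD14+ monocytes after 7 days in M-CSF; 5 × 10⁴ cells/well seeded overnight. Cells loaded 1 h at 37 °C with 4 μM Fluo-3 AM, then washed into HBSS with 2.5 mM probenecid and 20 mM HEPES, pH 7.4. Antagonist preincubated 30 min at 37 °C before C5a. Fluorescence (ex 495/em 520 nm) read every 1 s for ≥200 s.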

[5] = system: Rattus norvegicus; test: Antiinflammatory activity in Wistar rat model of BR103-induced paw edema assessed as reduction in hind paw swelling at 10 mg/kg, po administered via gavage pretreated for 2 hrs followed by BR103 challenge and measured after 30 mins by digital caliper method relative to control; assay type: functional; design: scale not given: the % may be the effect or the level left
Method in brief: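 Male Wistar rats were given antagonist at 10 mg/kg by oral gavage in olive oil 2 h before intraplantar BR103 (350 μg in 100 μL of 5% DMSO). Sham paws received vehicle; sham and control rats received olive oil only. Paw thickness and width were measured with digital calipers at 0, 0.5, 1 and 2 h after agonist; n = 3 per group.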

[6] = Stability of the compound in rat plasma at 1 mM measured after 4 hrs by LC-MS analysis; assay type: ADME, cell-free
Method in brief: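 Compound added to rat plasma from 1 mM DMSO stock (stock concentration) and incubated at 37 °C. Samples taken at 0, 5, 15, 30, 60, 120 and 240 min, quenched in MeCN/H₂O 9:1, centrifuged and analyzed by LC-MS. Plasma activity checked with SLIGRL-NH₂.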

[7] = Stability of the compound in rat liver microsomes assessed as compound degradation at 1 uM preincubated for 5 mins followed by NADPH addition and measured after 1 hr by LC-MS/MS analysis; assay type: ADME, Microsome; settings: read-out: Drug degradation
Method in brief: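 Compound at 1 μM in 100 mM phosphate buffer pH 7.4 with 0.1% DMSO was mixed with rat liver microsomes and preincubated 5 min at 37 °C before NADPH was added. Samples taken at 0, 5, 15, 30 and 60 min, quenched in MeCN/H₂O 9:1 and analyzed by LC-MS/MS. Microsome activity checked with SLIGRL-NH₂; n = 3.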

[8] = Cmax in Wistar rat at 10 mg/kg, po by LC-MS/MS analysis; assay type: ADME, organism-based; design: dose 10 mg/kg, route oral; settings: in vivo; method in brief: as §1
[9] = target: T2, C3a anaphylatoxin chemotactic receptor (Homo sapiens); test: Potency index, ratio of SB290157 IC50 to test compound IC50 for antagonist activity at C3a receptor in human LAD2 cells assessed as inhibition of C3a-induced beta-hexosaminidase release; assay type: cell-based
[10] = target: T2, C3a anaphylatoxin chemotactic receptor (Homo sapiens); test: (§3) Antagonist activity at C3a receptor in human MDM cells assessed as inhibition of C3a-induced intracellular calcium release preincubated for 30 mins followed by C3a addition and measured at 1 sec interval for => 200 secs by Fluo-3 AM dye-based FLIPR assay; assay type: functional, cell-based
Method in brief: (§4)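 Macrophages were derived from CD14⁺ monocytes (M-CSF, 7 days) and dye-loaded with 4 μM Fluo-3 AM for 1 h at 37 °C in HBSS/probenecid/HEPES, pH 7.4. Antagonist was preincubated for 30 min at 37 °C before addition of synthetic full-length human C3a (100 nM). FLIPR fluorescence was read at ex 495/em 520 nm. Percent response was plotted against log concentration; n ≥ 3.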

[11] = target: T1, C3a anaphylatoxin chemotactic receptor; test: as §3; assay type: functional, cell-based; method in brief: as §4
[12] = AUC (0 to 8 hrs) in Wistar rat at 10 mg/kg, po by LC-MS/MS analysis; assay type: ADME, organism-based; design: dose 10 mg/kg, time < 8 hr, route oral; settings: in vivo; method in brief: as §1
[13] = Elimination half-life in Wistar rat at 1 mg/kg, iv by LC-MS/MS analysis; assay type: ADME, organism-based; settings: in vivo, read-out: beta t1/2; method in brief: as §1
[14] = Volume of distribution in Wistar rat at 1 mg/kg, iv by LC-MS/MS analysis; assay type: ADME, organism-based; settings: in vivo; method in brief: as §1
[15] = target: T2, C3a anaphylatoxin chemotactic receptor (Homo sapiens); test: (§5) Antagonist at C3a receptor in human LAD2 cells assessed as inhibition of C3a-induced beta-hexosaminidase release preincubated for 30 mins followed by C3a addition; assay type: cell-based
Method in brief: (§6)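 LAD2 mast cells grown with SCF, 1 × 10⁴ cells/well seeded overnight and presensitized overnight with IgE (100 ng/mL). Compounds preincubated 30 min at 37 °C in 0.1 M HEPES pH 7.4, then C3a added and β-hexosaminidase release measured. IC50 is concentration inhibiting 50% of release induced by 100 nM C3a; n ≥ 3.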

[16] = target: T1, C3a anaphylatoxin chemotactic receptor; test: as §5; assay type: cell-based; method in brief: as §6
[17] = AUC (0 to 8 hrs) in Wistar rat at 1 mg/kg, iv by LC-MS/MS analysis; assay type: ADME, organism-based; design: time < 8 hr, dose 1 mg/kg, route intravenous; settings: in vivo; method in brief: as §1
[18] = Clearance in Wistar rat at 1 mg/kg, iv by LC-MS/MS analysis; assay type: ADME, organism-based; settings: in vivo; method in brief: as §1
[19] = system: Rattus norvegicus; test: Antiinflammatory activity in Wistar rat model of BR103-induced paw edema assessed as reduction in hind paw swelling at <30 mg/kg, po administered via gavage pretreated for 2 hrs followed by BR103 challenge and measured after 0.5 to 2 hrs by digital caliper method; assay type: functional, organism-based
[20] = Stability of the compound in rat plasma at 1 mM measured after 10 mins by LC-MS analysis; assay type: ADME, cell-free; settings: 1000 µM
[21] = Clearance in Wistar rat at 0.5 mg/kg, iv by LC-MS/MS analysis; assay type: ADME, organism-based; settings: in vivo; method in brief: as §1
[22] = target: T2, C3a anaphylatoxin chemotactic receptor (Homo sapiens); test: Displacement of Eu-DTPA-C3a from Galpha16-coupled C3a receptor (unknown origin) expressed in HEK293 cells measured after 60 mins by time-resolved fluorescence assay; assay type: cell-based
[23] = system: Rattus norvegicus; test: Antiinflammatory activity in Wistar rat model of BR103-induced paw edema assessed as reduction in hind paw swelling at 30 mg/kg, po administered via gavage pretreated for 4 hrs followed by BR103 challenge and measured after 30 mins by digital caliper method relative to control; assay type: functional; design: scale not given: the % may be the effect or the level left
Method in brief: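 For duration of action, antagonist was given at 30 mg/kg by oral gavage in olive oil at 1, 2, 4, 6, 8 or 12 h before intraplantar BR103 (350 μg/paw) in male Wistar rats. Controls received olive oil 2 h before challenge. Paw thickness and width were measured with calipers at 0 and 0.5 h; n = 3 per group.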

[24] = AUC (0 to 8 hrs) in Wistar rat at 0.5 mg/kg, iv by LC-MS/MS analysis; assay type: ADME, organism-based; design: time < 8 hr, dose 0.5 mg/kg, route intravenous; settings: in vivo; method in brief: as §1
[25] = Volume of distribution in Wistar rat at 0.5 mg/kg, iv by LC-MS/MS analysis; assay type: ADME, organism-based; settings: in vivo; method in brief: as §1
[26] = Elimination half-life in Wistar rat at 0.5 mg/kg, iv by LC-MS/MS analysis; assay type: ADME, organism-based; settings: in vivo, read-out: beta t1/2; method in brief: as §1
[27] = target: T1, C3a anaphylatoxin chemotactic receptor; test: Partial agonist activity at C3a receptor in human MDM cells assessed as induction of intracellular calcium release at higher concentration measured at 1 sec interval for => 200 secs by Fluo-3 AM dye-based FLIPR assay relative to control; assay type: cell-based; method in brief: as §2

Row | Compound | Tmax [1] [h] | EC50 ([2]; read-out: EC50) [nM] | EC50 ([2]; read-out: pEC50 (converted)) [nM] | Ratio IC50 [3] | inhibition [4] | Activity [5] [%] | Stability [6] | metabolised at 1 h, 1 µM [7] [%] | Cmax [8] [ng/mL] | Ratio IC50 [9] | IC50 ([11]; read-out: IC50) [nM] | AUC(0-t) at 8 h [12] [ng·h/mL] | inhibition [15] | IC50 [16] [nM] | other results
1 | Cc1cc(C(c2ccccc2)c2ccccc2)sc1C(=O)N[C@@H](CCCNC(=N)N)C(=O)O | 4 | > 100000 | > 100000 | 100 | inactive | 49 | Stable | 40 | 23 | 100 | 7 | 90 | Dose-dependent effect | 2 | inhibition [10]: Dose-dependent effect; half-life [13]: 0.75 h; Vd [14]: 0.7 L; AUC(0-t) at 8 h [17]: 779 ng·h/mL; clearance [18]: 18 mL/min/kg
2 | N=C(N)NCCC[C@H](NC(=O)COCC(c1ccccc1)c1ccccc1)C(=O)O |  | > 100000 | > 100000 |  |  |  |  |  |  |  | 1300 to 3800 |  | Dose-dependent effect | 540 | Activity [19]: inactive; IC50 ([11]; read-out: pIC50 (converted)): 3980 nM
3 | CC(C)C[C@H](NC(=O)OC(C)(C)C)C(=O)N[C@@H](C)C(=O)N[C@@H](CCCNC(=N)N)C(=O)O (HELM PEPTIDE1{[CC(C)(C)OC(=O)[*:2]].L.A.R}$$$$V2.0) |  |  |  |  |  |  |  |  |  |  |  |  |  |  | Stability [20]: Unstable
4 | N=C(N)NCCC[C@H](NC(=O)c1ccc(C(c2ccccc2)c2ccccc2)s1)C(=O)O | 3.5 | > 100000 | > 100000 | 15 | inactive | 20 | Stable | 60 | 91 | 100 | 85 | 436 | Dose-dependent effect | 4 | clearance [21]: 10.3 mL/min/kg; inhibition [22]: Dose-dependent effect; Activity [23]: <=60%; AUC(0-t) at 8 h [24]: 811 ng·h/mL; Vd [25]: 0.4 L; half-life [26]: 0.533 h; Activity [27]: 30 to 80%

Source: ChEMBL document CHEMBL4376878, “Potent Thiophene Antagonists of Human Complement C3a Receptor with Anti-Inflammatory Activity” (J Med Chem, 2020)
